Measurements as given in ChEMBL document CHEMBL1123055, “Preparation of biologically active ristocetin derivatives: replacements of the 1'-amino group” (J Med Chem, 1985).
Converted amounts (≈) assume the structure as drawn.

Experiments:
Streptococcus pyogenes = assay: The antibacterial activity was evaluated as minimal inhibitory concentration (MIC) against Streptococcus pyogenes C203; assay type: functional
Summary of the method: (§1)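 Twofold agar dilution of compound in 10 mL brain heart infusion agar. Organisms grown 24 h, diluted 1/100, inoculum applied by multipoint replicator. Plates incubated at 35 °C (24 h per table footnote; 25 h per methods). MIC read as lowest inhibiting concentration, μg/mL. Ristocetin run as standard.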

Enterococcus faecalis = assay: The antibacterial activity was evaluated as minimal inhibitory concentration (MIC) against Streptococcus faecalis 10541; assay type: functional; summary of the method: as §1
[1] = tested on: Staphylococcus epidermidis; assay: The antibacterial activity was evaluated as minimal inhibitory concentration (MIC) against Staphylococcus epidermis 3519; assay type: functional; summary of the method: as §1
Staphylococcus aureus = assay: The antibacterial activity was evaluated as minimal inhibitory concentration (MIC) against Staphylococcus aureus Smith; assay type: functional; summary of the method: as §1
[2] = Association constant was evaluated towards synthetic peptidoglycan analogue Ac2-Lys-D-Ala-D-Ala; assay type: ADME
Summary of the method: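 Differential UV spectroscopy in tandem cells, 2 cm total path. Antibiotic at 50 μg/mL in 20 mM sodium citrate buffer pH 5.1, with 10% methanol for poorly water-soluble compounds. Ac2-Lys-D-Ala-D-Ala peptide added stepwise. Absorbance change followed at the wavelength of maximal change, and the association constant K_A derived from it.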

| SMILES | MIC (Streptococcus pyogenes) [mg/L] | MIC (Enterococcus faecalis) [mg/L] | MIC [1] [mg/L] | MIC (Staphylococcus aureus) [mg/L] | K A [2] [M⁻¹] |
| --- | --- | --- | --- | --- | --- |
| COC(=O)[C@H]1NC(=O)C2NC(=O)[C@H](NC(=O)[C@@H]3NC(=O)[C@H]4NC(=O)[C@H](NC(=O)[C@@H](N)c5ccc(O)c(c5)Oc5cc4cc(O)c5C)[C@H](O)c4ccc(cc4)Oc4cc3cc(c4O)Oc3ccc(cc3)C2O)c2ccc(O)c(c2)-c2c(O)cc(O)cc21 (stereo not given in full) | 3.1 (≈ 2.64 µM) | 3.1 (≈ 2.64 µM) | 3.1 (≈ 2.64 µM) | 3.1 (≈ 2.64 µM) | 670000 |
| COC(=O)[C@H]1NC(=O)C2NC(=O)[C@H](NC(=O)[C@@H]3NC(=O)[C@H]4NC(=O)[C@H](NC(=O)[C@H](N)c5ccc(O)c(c5)Oc5cc4cc(O)c5C)[C@H](O)c4ccc(cc4)Oc4cc3cc(c4O)Oc3ccc(cc3)C2O)c2ccc(O)c(c2)-c2c(O)cc(O)cc21 (stereo not given in full) | 25 (≈ 21.3 µM) | 50 (≈ 42.6 µM) | 50 (≈ 42.6 µM) | 25 (≈ 21.3 µM) | 20000 |
| COC(=O)[C@H]1NC(=O)C2NC(=O)[C@H](NC(=O)[C@@H]3NC(=O)[C@H]4NC(=O)[C@H](NC(=O)[C@H](O)c5ccc(O)c(c5)Oc5cc4cc(O)c5C)[C@H](O)c4ccc(cc4)Oc4cc3cc(c4O)Oc3ccc(cc3)C2O)c2ccc(O)c(c2)-c2c(O)cc(O)cc21 (stereo not given in full) | 6.2 (≈ 5.28 µM) | 6.2 (≈ 5.28 µM) | 12.5 (≈ 10.6 µM) | 12.5 (≈ 10.6 µM) | 150000 |
| COC(=O)[C@H]1NC(=O)C2NC(=O)[C@H](NC(=O)[C@@H]3NC(=O)[C@H]4NC(=O)[C@H](NC(=O)C(=O)c5ccc(O)c(c5)Oc5cc4cc(O)c5C)[C@H](O)c4ccc(cc4)Oc4cc3cc(c4O)Oc3ccc(cc3)C2O)c2ccc(O)c(c2)-c2c(O)cc(O)cc21 (stereo not given in full) | 3.1 (≈ 2.64 µM) | 12.5 (≈ 10.7 µM) | 12.5 (≈ 10.7 µM) | 6.2 (≈ 5.29 µM) | 560000 |

Next, values leading:

| MIC (Streptococcus pyogenes) [mg/L] | MIC (Enterococcus faecalis) [mg/L] | MIC [1] [mg/L] | MIC (Staphylococcus aureus) [mg/L] | K A [2] [M⁻¹] | SMILES |
| --- | --- | --- | --- | --- | --- |
| 1.56 (≈ 0.754 µM) | 6.2 (≈ 3 µM) | 25 (≈ 12.1 µM) | 12.5 (≈ 6.04 µM) | 600000 | COC(=O)[C@H]1NC(=O)[C@H]2NC(=O)[C@H](NC(=O)[C@@H]3NC(=O)[C@H]4NC(=O)[C@H](NC(=O)[C@H](N)c5ccc(O)c(c5)Oc5cc4cc(O)c5C)[C@H](O)c4ccc(cc4)Oc4cc3cc(c4O[C@H]3O[C@H](CO[C@H]4O[C@H](C)[C@@H](O)[C@@H](O)[C@@H]4O)[C@H](O)[C@H](O)[C@H]3O[C@H]3O[C@@H](CO)[C@@H](O)[C@@H](O)[C@H]3O[C@H]3OC[C@@H](O)[C@@H](O)[C@H]3O)Oc3ccc(cc3)[C@H]2O[C@@H]2C[C@@H](N)[C@@H](O)[C@@H](C)O2)c2ccc(O)c(c2)-c2c(O[C@@H]3O[C@H](CO)[C@@H](O)[C@@H](O)[C@@H]3O)cc(O)cc21 |
| 3.1 (≈ 2.55 µM) | 6.2 (≈ 5.1 µM) | 6.2 (≈ 5.1 µM) | 6.2 (≈ 5.1 µM) | 140000 | COC(=O)[C@H]1NC(=O)C2NC(=O)[C@H](NC(=O)[C@@H]3NC(=O)[C@H]4NC(=O)[C@H](NC(=O)[C@@H](NC(C)=O)c5ccc(O)c(c5)Oc5cc4cc(O)c5C)[C@H](O)c4ccc(cc4)Oc4cc3cc(c4O)Oc3ccc(cc3)C2O)c2ccc(O)c(c2)-c2c(O)cc(O)cc21 (stereo not given in full) |
| 1.56 (≈ 1.31 µM) | 3.1 (≈ 2.61 µM) | 3.1 (≈ 2.61 µM) | 3.1 (≈ 2.61 µM) | 960000 | COC(=O)[C@H]1NC(=O)C2NC(=O)[C@H](NC(=O)[C@@H]3NC(=O)[C@H]4NC(=O)[C@H](NC(=O)/C(=N/O)c5ccc(O)c(c5)Oc5cc4cc(O)c5C)[C@H](O)c4ccc(cc4)Oc4cc3cc(c4O)Oc3ccc(cc3)C2O)c2ccc(O)c(c2)-c2c(O)cc(O)cc21 (stereo not given in full) |
